{
  "source": "ChEMBL document CHEMBL1629601",
  "about": "“In vitro susceptibility of field isolates of Leishmania donovani to Miltefosine and amphotericin B: correlation with sodium antimony gluconate susceptibility and implications for treatment in areas of endemicity” (2009)",
  "format_in_all_cases": "functional",
  "key": {"[1]": {"tested_on": "Leishmania donovani", "assay": "Antimicrobial activity against Leishmania donovani K132 amastigote", "conditions": "read-out: ED50 (the source's name)"}, "[2]": {"tested_on": "Leishmania donovani", "assay": "Antimicrobial activity against Leishmania donovani LdAG83 promastigote", "conditions": "read-out: ED50 (the source's name)"}, "[3]": {"tested_on": "Leishmania donovani", "assay": "Decrease in LdMT gene expression in Leishmania donovani K59M20 by RT-PCR method", "outline": "(§1)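 MIL-resistant M20 parasites were generated by raising the MIL concentration stepwise up to 20 μg/ml. LdMT or LdRos3 expression was quantified by real-time RT-PCR (SYBR green, 2−ΔΔCt method) and reported as an expression index, the ratio to the standard strain LdAG83. A decrease is relative to LdAG83. Values are means of three independent experiments.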"}, "[4]": {"tested_on": "Leishmania donovani", "assay": "Antimicrobial activity against Leishmania donovani K59M20 promastigote", "conditions": "read-out: ED50 (the source's name)"}, "[5]": {"tested_on": "Leishmania donovani", "assay": "Antimicrobial activity against Leishmania donovani K59M20 amastigote", "conditions": "read-out: ED50 (the source's name)"}, "[6]": {"tested_on": "Leishmania donovani", "assay": "Antimicrobial activity against Leishmania donovani K251 promastigote", "conditions": "read-out: ED50 (the source's name)"}, "[7]": {"tested_on": "Leishmania donovani", "assay": "Antimicrobial activity against Leishmania donovani K59 promastigote", "conditions": "read-out: ED50 (the source's name)"}, "[8]": {"tested_on": "Leishmania donovani", "assay": "Decrease in LdMT gene expression in Leishmania donovani K59 by RT-PCR method", "outline": "(§2)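 VL field isolates of L. donovani. Transcript levels of LdMT or LdRos3 were measured by real-time RT-PCR with SYBR green and analysed by the 2−ΔΔCt method. The expression index is the ratio of gene expression to that of the standard L. donovani strain LdAG83, and a decrease is relative to LdAG83. Values are means of three independent experiments.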"}, "[9]": {"tested_on": "Leishmania donovani", "assay": "Decrease in LdRoS3 gene expression in Leishmania donovani K59M20 by RT-PCR method", "outline": "as §1"}, "[10]": {"tested_on": "Leishmania donovani", "assay": "Antimicrobial activity against Leishmania donovani K498 promastigote", "conditions": "read-out: ED50 (the source's name)"}, "[11]": {"tested_on": "Leishmania donovani", "assay": "Decrease in LdMT gene expression in Leishmania donovani K131 by RT-PCR method", "outline": "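LdMT transcript levels were measured by real-time RT-PCR with SYBR green and analysed by the 2−ΔΔCt method. They are expressed as an expression index, the ratio relative to reference strain LdAG83, and are the mean of three independent experiments.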"}, "[12]": {"tested_on": "Leishmania donovani", "assay": "Antimicrobial activity against Leishmania donovani K481 promastigote", "conditions": "read-out: ED50 (the source's name)"}, "[13]": {"tested_on": "Leishmania donovani", "assay": "Decrease in LdRoS3 gene expression in Leishmania donovani K131 by RT-PCR method", "outline": "as §2"}, "[14]": {"tested_on": "Leishmania donovani", "assay": "Decrease in LdMT gene expression in Leishmania donovani K435 by RT-PCR method", "outline": "as §2"}, "[15]": {"tested_on": "Leishmania donovani", "assay": "Antimicrobial activity against Leishmania donovani K192 promastigote", "conditions": "read-out: ED50 (the source's name)"}, "[16]": {"tested_on": "Leishmania donovani", "assay": "Decrease in LdRoS3 gene expression in Leishmania donovani K132 by RT-PCR method", "outline": "as §2"}, "[17]": {"tested_on": "Leishmania donovani", "assay": "Antimicrobial activity against Leishmania donovani K131 amastigote", "conditions": "read-out: ED50 (the source's name)"}, "[18]": {"tested_on": "Leishmania donovani", "assay": "Antimicrobial activity against Leishmania donovani K417M20 promastigote", "conditions": "read-out: ED50 (the source's name)"}, "[19]": {"tested_on": "Leishmania donovani", "assay": "Antimicrobial activity against Leishmania donovani K192 amastigote", "conditions": "read-out: ED50 (the source's name)"}, "[20]": {"tested_on": "Leishmania donovani", "assay": "Antimicrobial activity against Leishmania donovani K435 promastigote", "conditions": "read-out: ED50 (the source's name)"}, "[21]": {"tested_on": "Leishmania donovani", "assay": "Decrease in LdRoS3 gene expression in Leishmania donovani K439 by RT-PCR method", "outline": "as §2"}, "[22]": {"tested_on": "Leishmania donovani", "assay": "Decrease in LdRoS3 gene expression in Leishmania donovani K516 by RT-PCR method", "outline": "as §2"}, "[23]": {"tested_on": "Leishmania donovani", "assay": "Decrease in LdMT gene expression in Leishmania donovani K429 by RT-PCR method", "outline": "as §2"}, "[24]": {"tested_on": "Leishmania donovani", "assay": "Antimicrobial activity against Leishmania donovani K417M20 amastigote", "conditions": "read-out: ED50 (the source's name)"}, "[25]": {"tested_on": "Leishmania donovani", "assay": "Antimicrobial activity against Leishmania donovani K131 promastigote", "conditions": "read-out: ED50 (the source's name)"}, "[26]": {"tested_on": "Leishmania donovani", "assay": "Antimicrobial activity against Leishmania donovani K216 amastigote", "conditions": "read-out: ED50 (the source's name)"}, "[27]": {"tested_on": "Leishmania donovani", "assay": "Antimicrobial activity against Leishmania donovani K435 amastigote", "conditions": "read-out: ED50 (the source's name)"}, "[28]": {"tested_on": "Leishmania donovani", "assay": "Decrease in LdMT gene expression in Leishmania donovani K216 by RT-PCR method", "outline": "as §2"}, "[29]": {"tested_on": "Leishmania donovani", "assay": "Decrease in LdRoS3 gene expression in Leishmania donovani K149 by RT-PCR method", "outline": "as §2"}, "[30]": {"tested_on": "Leishmania donovani", "assay": "Antimicrobial activity against Leishmania donovani K516 promastigote", "conditions": "read-out: ED50 (the source's name)"}, "[31]": {"tested_on": "Leishmania donovani", "assay": "Decrease in LdRoS3 gene expression in Leishmania donovani K59 by RT-PCR method", "outline": "as §2"}, "[32]": {"tested_on": "Leishmania donovani", "assay": "Decrease in LdMT gene expression in Leishmania donovani K516 by RT-PCR method", "outline": "as §2"}, "[33]": {"tested_on": "Leishmania donovani", "assay": "Decrease in LdMT gene expression in Leishmania donovani K192 by RT-PCR method", "outline": "as §2"}, "[34]": {"tested_on": "Leishmania donovani", "assay": "Decrease in LdRoS3 gene expression in Leishmania donovani K135 by RT-PCR method", "outline": "as §2"}, "[35]": {"tested_on": "Leishmania donovani", "assay": "Antimicrobial activity against Leishmania donovani K429 amastigote", "conditions": "read-out: ED50 (the source's name)"}, "[36]": {"tested_on": "Leishmania donovani", "assay": "Antimicrobial activity against Leishmania donovani K498 amastigote", "conditions": "read-out: ED50 (the source's name)"}, "[37]": {"tested_on": "Leishmania donovani", "assay": "Antimicrobial activity against Leishmania donovani K133 amastigote", "conditions": "read-out: ED50 (the source's name)"}, "[38]": {"tested_on": "Leishmania donovani", "assay": "Decrease in LdRoS3 gene expression in Leishmania donovani K111 by RT-PCR method", "outline": "as §2"}, "[39]": {"tested_on": "Leishmania donovani", "assay": "Antimicrobial activity against Leishmania donovani K59 amastigote", "conditions": "read-out: ED50 (the source's name)"}, "[40]": {"tested_on": "Leishmania donovani", "assay": "Antimicrobial activity against Leishmania donovani K429 promastigote", "conditions": "read-out: ED50 (the source's name)"}, "[41]": {"tested_on": "Leishmania donovani", "assay": "Decrease in LdRoS3 gene expression in Leishmania donovani K429 by RT-PCR method", "outline": "as §2"}},
  "data": [
    {"smiles": "CCCCCCCCCCCCCCCCOP(=O)([O-])OCC[N+](C)(C)C", "note": "[MILTEFOSINE]", "values": [
      {"measurement": "EC50", "setting": "[1]", "result": 0.48, "unit": "µg/mL"},
      {"measurement": "EC50", "setting": "[2]", "result": 1.05, "unit": "µg/mL"},
      {"measurement": "fold change (FC)", "setting": "[3]", "result": 13.33},
      {"measurement": "EC50", "setting": "[4]", "result": "> 15", "unit": "µg/mL"},
      {"measurement": "EC50", "setting": "[5]", "result": "> 15", "unit": "µg/mL"},
      {"measurement": "EC50", "setting": "[6]", "result": 0.4, "unit": "µg/mL"},
      {"measurement": "EC50", "setting": "[7]", "result": 1.19, "unit": "µg/mL"},
      {"measurement": "fold change (FC)", "setting": "[8]", "result": 2.84},
      {"measurement": "fold change (FC)", "setting": "[9]", "result": 100},
      {"measurement": "EC50", "setting": "[10]", "result": 1.32, "unit": "µg/mL"},
      {"measurement": "fold change (FC)", "setting": "[11]", "result": 2.43},
      {"measurement": "EC50", "setting": "[12]", "result": 1.9, "unit": "µg/mL"},
      {"measurement": "fold change (FC)", "setting": "[13]", "result": 11.1},
      {"measurement": "fold change (FC)", "setting": "[14]", "result": 2.67},
      {"measurement": "EC50", "setting": "[15]", "result": 1.91, "unit": "µg/mL"},
      {"measurement": "fold change (FC)", "setting": "[16]", "result": 55.55},
      {"measurement": "EC50", "setting": "[17]", "result": 0.51, "unit": "µg/mL"},
      {"measurement": "EC50", "setting": "[18]", "result": "> 15", "unit": "µg/mL"},
      {"measurement": "EC50", "setting": "[19]", "result": 1.99, "unit": "µg/mL"},
      {"measurement": "EC50", "setting": "[20]", "result": 1.16, "unit": "µg/mL"},
      {"measurement": "fold change (FC)", "setting": "[21]", "result": 3.12},
      {"measurement": "fold change (FC)", "setting": "[22]", "result": 83.33},
      {"measurement": "fold change (FC)", "setting": "[23]", "result": 1.26},
      {"measurement": "EC50", "setting": "[24]", "result": "> 15", "unit": "µg/mL"},
      {"measurement": "EC50", "setting": "[25]", "result": 0.63, "unit": "µg/mL"},
      {"measurement": "EC50", "setting": "[26]", "result": 0.91, "unit": "µg/mL"},
      {"measurement": "EC50", "setting": "[27]", "result": 1.08, "unit": "µg/mL"},
      {"measurement": "fold change (FC)", "setting": "[28]", "result": 1.4},
      {"measurement": "fold change (FC)", "setting": "[29]", "result": 7.69},
      {"measurement": "EC50", "setting": "[30]", "result": 1.62, "unit": "µg/mL"},
      {"measurement": "fold change (FC)", "setting": "[31]", "result": 4.06},
      {"measurement": "fold change (FC)", "setting": "[32]", "result": 8},
      {"measurement": "fold change (FC)", "setting": "[33]", "result": 0.23},
      {"measurement": "fold change (FC)", "setting": "[34]", "result": 1.67},
      {"measurement": "EC50", "setting": "[35]", "result": 1.24, "unit": "µg/mL"},
      {"measurement": "EC50", "setting": "[36]", "result": 1.65, "unit": "µg/mL"},
      {"measurement": "EC50", "setting": "[37]", "result": 0.93, "unit": "µg/mL"},
      {"measurement": "fold change (FC)", "setting": "[38]", "result": 5.26},
      {"measurement": "EC50", "setting": "[39]", "result": 1.86, "unit": "µg/mL"},
      {"measurement": "EC50", "setting": "[40]", "result": 1.26, "unit": "µg/mL"},
      {"measurement": "fold change (FC)", "setting": "[41]", "result": 8.85}
    ]}
  ]
}
